Experimental data: ChEMBL document CHEMBL1157184, “Hymenoic acid, a novel specific inhibitor of human DNA polymerase lambda from a fungus of Hymenochaetaceae sp” (Bioorg Med Chem, 2008)
Activity calls are given as the source filed them. No cut-off for these calls is given here.

Tests used:
[1] = target: T1, DNA polymerase eta (Homo sapiens) (UniProt Q9Y253); experiment: Inhibition of human DNA polymerase eta at 200 uM
T1 sequence (whole entry): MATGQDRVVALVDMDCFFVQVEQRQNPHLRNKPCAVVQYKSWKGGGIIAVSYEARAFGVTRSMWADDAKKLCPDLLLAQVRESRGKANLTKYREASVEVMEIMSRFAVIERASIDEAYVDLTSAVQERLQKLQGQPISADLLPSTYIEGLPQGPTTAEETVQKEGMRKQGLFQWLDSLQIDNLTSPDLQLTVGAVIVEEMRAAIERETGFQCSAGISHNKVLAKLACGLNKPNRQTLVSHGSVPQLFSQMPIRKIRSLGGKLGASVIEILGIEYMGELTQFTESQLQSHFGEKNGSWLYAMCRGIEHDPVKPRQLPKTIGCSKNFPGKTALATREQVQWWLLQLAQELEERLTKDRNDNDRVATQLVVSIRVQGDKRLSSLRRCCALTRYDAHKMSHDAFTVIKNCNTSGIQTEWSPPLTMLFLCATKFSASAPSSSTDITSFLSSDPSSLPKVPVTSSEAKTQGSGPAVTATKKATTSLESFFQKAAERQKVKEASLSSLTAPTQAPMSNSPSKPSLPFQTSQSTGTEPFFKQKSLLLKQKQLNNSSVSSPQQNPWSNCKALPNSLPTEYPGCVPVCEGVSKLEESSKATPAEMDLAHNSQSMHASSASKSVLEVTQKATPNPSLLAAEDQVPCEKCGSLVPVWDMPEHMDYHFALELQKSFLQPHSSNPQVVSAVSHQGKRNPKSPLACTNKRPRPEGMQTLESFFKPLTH
Method in brief: (§1)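 Compound dissolved in DMSO and sonicated 30 s, then held with each polymerase (final 0.05 U) in 50 mM Tris-HCl pH 7.5, 1 mM DTT, 50% glycerol, 0.1 mM EDTA at 0 °C for 10 min. Reaction with poly(dA)/oligo(dT)12-18 and dTTP ran 60 min at 37 °C (Taq at 74 °C). Activity relative to no-compound control; means ± SEM, four independent experiments.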

[2] = target: DNA polymerase I, thermostable (Thermus aquaticus) (UniProt P19821); experiment: Inhibition of Taq polymerase at 200 uM; method in brief: as §1
[3] = target: DNA polymerase (Drosophila melanogaster) (UniProt Q9GV40); experiment: Inhibition of fruit fly DNA polymerase epsilon at 200 uM; method in brief: as §1
[4] = target: T2, DNA polymerase alpha catalytic subunit (Drosophila melanogaster) (UniProt P26019); experiment: Inhibition of fruit fly DNA polymerase alpha at 200 uM; method in brief: as §1
T2 sequence (whole entry): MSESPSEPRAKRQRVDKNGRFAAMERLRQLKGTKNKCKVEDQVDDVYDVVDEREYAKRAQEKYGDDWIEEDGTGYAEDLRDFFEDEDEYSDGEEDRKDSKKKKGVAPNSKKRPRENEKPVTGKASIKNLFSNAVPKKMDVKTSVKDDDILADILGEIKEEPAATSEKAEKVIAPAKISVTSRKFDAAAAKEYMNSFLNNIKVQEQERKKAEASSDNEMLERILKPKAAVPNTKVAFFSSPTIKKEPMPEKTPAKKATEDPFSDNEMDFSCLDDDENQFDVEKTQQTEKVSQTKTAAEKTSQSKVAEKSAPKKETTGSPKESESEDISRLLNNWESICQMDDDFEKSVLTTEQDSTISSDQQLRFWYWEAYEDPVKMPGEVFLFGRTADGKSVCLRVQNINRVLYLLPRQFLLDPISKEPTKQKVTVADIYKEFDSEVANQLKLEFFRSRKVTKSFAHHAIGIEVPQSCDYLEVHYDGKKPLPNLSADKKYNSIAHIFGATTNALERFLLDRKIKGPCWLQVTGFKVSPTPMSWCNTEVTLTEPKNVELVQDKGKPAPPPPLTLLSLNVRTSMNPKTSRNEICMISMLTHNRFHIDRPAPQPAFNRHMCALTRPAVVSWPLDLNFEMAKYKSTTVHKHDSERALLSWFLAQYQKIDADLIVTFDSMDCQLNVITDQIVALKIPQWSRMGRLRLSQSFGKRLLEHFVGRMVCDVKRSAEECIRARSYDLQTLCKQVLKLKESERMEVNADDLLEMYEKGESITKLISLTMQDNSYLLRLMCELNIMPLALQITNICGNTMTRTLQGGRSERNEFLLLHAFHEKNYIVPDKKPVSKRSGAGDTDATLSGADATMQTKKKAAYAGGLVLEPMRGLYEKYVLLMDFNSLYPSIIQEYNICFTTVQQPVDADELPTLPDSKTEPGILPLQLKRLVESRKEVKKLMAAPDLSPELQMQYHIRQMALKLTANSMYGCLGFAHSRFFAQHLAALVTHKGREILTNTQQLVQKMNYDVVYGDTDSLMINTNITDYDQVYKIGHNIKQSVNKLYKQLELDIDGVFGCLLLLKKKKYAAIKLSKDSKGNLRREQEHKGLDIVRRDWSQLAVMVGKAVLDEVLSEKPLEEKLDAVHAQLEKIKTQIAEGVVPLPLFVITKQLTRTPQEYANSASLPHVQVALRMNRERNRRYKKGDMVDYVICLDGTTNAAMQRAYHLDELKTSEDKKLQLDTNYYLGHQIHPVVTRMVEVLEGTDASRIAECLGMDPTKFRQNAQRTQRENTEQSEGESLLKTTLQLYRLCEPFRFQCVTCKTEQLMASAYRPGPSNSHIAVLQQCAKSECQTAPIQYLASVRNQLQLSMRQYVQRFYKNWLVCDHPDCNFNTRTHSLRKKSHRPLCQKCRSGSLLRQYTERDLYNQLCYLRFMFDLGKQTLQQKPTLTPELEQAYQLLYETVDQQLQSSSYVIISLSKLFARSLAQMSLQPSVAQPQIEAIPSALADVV

[5] = tested on: Brassica oleracea var. botrytis; experiment: Inhibition of cauliflower DNA polymerase epsilon at 200 uM; method in brief: as §1

Sequence of DNA polymerase (Drosophila melanogaster) (Q9GV40 as listed by the source): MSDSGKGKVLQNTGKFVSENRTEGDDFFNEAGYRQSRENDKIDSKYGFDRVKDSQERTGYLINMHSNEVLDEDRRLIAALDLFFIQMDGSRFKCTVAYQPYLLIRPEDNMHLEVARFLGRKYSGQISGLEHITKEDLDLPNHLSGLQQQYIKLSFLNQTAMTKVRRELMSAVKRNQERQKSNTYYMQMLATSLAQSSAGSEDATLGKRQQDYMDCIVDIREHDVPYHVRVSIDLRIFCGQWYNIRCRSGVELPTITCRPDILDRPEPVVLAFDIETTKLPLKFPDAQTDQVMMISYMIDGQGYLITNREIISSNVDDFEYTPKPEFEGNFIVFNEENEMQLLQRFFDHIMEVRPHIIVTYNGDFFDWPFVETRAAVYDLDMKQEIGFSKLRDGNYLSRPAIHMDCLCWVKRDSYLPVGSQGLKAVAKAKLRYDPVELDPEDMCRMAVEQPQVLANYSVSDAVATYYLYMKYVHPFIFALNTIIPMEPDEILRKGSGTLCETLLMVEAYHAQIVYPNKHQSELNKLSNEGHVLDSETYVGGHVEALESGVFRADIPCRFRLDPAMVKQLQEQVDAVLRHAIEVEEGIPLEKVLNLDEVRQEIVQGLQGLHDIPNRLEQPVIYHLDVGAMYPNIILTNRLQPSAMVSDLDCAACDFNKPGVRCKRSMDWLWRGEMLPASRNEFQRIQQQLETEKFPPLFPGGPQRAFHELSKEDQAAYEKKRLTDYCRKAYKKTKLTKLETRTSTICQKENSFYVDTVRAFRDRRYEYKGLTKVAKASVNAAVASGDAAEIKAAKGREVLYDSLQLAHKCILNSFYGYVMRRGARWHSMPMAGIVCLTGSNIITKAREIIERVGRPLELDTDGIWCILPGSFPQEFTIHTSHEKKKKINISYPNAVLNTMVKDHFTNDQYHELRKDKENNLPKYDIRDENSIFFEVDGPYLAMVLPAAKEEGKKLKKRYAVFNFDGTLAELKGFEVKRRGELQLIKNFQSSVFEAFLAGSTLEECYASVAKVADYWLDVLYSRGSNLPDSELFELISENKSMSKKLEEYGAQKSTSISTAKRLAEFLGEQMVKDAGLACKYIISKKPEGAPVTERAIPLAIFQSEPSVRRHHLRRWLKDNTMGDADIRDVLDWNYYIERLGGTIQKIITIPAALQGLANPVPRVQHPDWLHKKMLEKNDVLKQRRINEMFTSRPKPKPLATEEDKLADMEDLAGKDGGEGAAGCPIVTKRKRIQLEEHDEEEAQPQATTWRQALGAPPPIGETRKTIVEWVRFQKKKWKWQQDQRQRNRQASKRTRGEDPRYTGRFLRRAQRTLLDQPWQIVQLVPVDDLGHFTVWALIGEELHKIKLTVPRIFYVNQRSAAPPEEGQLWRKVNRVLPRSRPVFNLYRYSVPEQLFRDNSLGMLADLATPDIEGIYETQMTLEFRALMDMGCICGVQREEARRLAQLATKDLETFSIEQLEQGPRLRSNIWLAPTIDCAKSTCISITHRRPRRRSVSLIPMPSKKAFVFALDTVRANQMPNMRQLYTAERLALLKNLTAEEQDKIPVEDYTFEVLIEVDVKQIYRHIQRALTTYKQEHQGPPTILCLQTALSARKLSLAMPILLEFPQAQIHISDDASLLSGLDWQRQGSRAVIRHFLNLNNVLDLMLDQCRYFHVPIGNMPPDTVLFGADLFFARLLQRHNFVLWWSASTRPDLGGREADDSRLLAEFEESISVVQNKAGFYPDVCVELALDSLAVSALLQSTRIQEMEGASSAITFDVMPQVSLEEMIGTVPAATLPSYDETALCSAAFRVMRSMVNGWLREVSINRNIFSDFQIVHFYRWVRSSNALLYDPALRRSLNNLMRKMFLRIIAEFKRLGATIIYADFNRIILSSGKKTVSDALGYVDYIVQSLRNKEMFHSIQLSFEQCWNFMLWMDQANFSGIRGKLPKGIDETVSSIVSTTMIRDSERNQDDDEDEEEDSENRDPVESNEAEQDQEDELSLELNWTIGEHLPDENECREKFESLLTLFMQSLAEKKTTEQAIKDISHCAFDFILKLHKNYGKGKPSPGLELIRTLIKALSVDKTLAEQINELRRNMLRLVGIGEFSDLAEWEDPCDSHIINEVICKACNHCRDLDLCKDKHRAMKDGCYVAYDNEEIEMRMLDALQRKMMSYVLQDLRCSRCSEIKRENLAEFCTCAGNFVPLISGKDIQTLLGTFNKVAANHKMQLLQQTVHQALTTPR
Sequence of DNA polymerase I, thermostable (Thermus aquaticus) (P19821 whole entry): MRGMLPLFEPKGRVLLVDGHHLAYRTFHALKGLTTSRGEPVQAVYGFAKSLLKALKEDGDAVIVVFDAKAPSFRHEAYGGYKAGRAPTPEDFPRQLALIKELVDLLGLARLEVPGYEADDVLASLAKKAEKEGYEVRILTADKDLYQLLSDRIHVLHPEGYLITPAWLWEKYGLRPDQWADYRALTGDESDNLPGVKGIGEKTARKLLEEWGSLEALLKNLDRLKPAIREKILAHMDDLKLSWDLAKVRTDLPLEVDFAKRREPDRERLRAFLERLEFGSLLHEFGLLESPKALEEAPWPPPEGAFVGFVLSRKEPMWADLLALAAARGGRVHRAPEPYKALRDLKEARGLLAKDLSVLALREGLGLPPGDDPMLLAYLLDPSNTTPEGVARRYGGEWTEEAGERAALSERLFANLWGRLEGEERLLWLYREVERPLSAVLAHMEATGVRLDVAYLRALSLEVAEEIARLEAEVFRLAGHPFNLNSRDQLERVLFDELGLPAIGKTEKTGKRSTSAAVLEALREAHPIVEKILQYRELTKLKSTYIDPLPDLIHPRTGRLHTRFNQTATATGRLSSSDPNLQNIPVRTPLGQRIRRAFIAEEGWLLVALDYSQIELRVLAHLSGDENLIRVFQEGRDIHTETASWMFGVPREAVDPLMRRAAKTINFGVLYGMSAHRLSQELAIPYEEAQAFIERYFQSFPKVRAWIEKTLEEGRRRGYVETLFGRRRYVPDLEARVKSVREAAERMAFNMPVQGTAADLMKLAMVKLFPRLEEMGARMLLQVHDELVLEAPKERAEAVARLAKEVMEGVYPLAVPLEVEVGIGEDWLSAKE

- Activity [1]: inactive
- Activity [2]: inactive
- Activity [3]: inactive
- Activity [4]: inactive
- Activity [5]: inactive
Structure (SMILES): C/C(=C\CC[C@H](C)C(=O)O)[C@H]1CC[C@H](C(=O)O)CC1
